# From ChEMBL document CHEMBL3792376, “Exploiting the Chromone Scaffold for the Development of Inhibitors of Corticosteroid Biosynthesis” (J Med Chem, 2016)
# Columns and labels:
# [1] = molecular target: T1, Aromatase (Homo sapiens, UniProt P11511); assay: Inhibition of human placental CYP19 using [1beta-3H]-androstenedione as substrate for 3 hrs measured as formation of [3]H2O in presence of NADPH
# T1 sequence (P11511 whole entry): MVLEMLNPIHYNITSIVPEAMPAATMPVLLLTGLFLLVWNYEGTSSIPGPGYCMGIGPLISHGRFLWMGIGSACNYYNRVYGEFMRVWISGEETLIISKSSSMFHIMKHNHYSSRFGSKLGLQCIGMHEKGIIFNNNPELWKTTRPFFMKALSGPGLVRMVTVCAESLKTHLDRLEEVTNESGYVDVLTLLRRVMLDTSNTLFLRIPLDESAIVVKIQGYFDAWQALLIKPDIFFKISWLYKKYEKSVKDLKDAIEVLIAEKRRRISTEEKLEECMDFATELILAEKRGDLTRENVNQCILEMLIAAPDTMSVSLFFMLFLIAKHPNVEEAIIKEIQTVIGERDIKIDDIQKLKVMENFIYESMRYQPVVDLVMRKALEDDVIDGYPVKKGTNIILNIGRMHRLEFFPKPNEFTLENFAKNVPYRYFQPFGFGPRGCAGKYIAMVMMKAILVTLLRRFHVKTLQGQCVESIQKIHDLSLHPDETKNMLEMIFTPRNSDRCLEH
# In short: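 Microsomes from fresh human term placenta. [1β-3H]androstenedione 500 nM, NADPH, glucose 6-phosphate and dehydrogenase plus inhibitor in 0.05 M phosphate pH 7.4, preincubated 5 min at 30 °C. Started with microsomal protein and run 3 h. Ethyl acetate stop, HgCl2, dextran-coated charcoal to remove steroids. 3H2O released measured. Mean of ≥3 experiments, RSD <25%.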
# [2] = molecular target: T2, Cytochrome P450 11B1, mitochondrial (Homo sapiens, UniProt P15538); assay: Inhibition of human CYP11B1 expressed in V79 MZh cells using [1,2-3H]-11-deoxycorticosterone as substrate for 6 hrs by HPTLC analysis; assay type: cell-based, V79MZh
# T2 sequence (P15538 whole entry): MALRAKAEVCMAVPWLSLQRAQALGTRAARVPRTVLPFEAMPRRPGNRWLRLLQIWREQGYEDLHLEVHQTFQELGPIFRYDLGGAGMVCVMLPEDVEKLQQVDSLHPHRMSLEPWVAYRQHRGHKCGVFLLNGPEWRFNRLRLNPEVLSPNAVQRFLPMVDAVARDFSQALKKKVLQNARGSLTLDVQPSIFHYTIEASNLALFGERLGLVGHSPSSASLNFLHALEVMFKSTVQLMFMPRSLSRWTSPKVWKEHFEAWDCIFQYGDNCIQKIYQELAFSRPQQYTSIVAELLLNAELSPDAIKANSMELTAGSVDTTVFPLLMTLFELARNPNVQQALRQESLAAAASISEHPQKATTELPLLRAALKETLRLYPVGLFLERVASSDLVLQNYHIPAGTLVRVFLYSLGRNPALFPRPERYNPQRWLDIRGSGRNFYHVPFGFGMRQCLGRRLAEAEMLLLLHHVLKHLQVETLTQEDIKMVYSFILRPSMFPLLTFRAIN
# In short: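 Hamster fibroblast V79 MZh cells stably expressing human CYP11B1, grown to confluence in 6-well plates. Radiolabelled deoxycorticosterone at 100 nM, test inhibitor across a concentration range, 6 h incubation. Supernatant extracted with chloroform and centrifuged. Steroids redissolved in chloroform and separated by HPTLC. IC50 is the mean of at least three experiments, relative SD below 25%.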
# [3] = molecular target: T3, Cytochrome P450 11B2, mitochondrial (Homo sapiens, UniProt P19099); assay: Inhibition of human CYP11B2 expressed in V79 MZh cells using [1,2-3H]-11-deoxycorticosterone as substrate for 30 mins by HPTLC analysis; assay type: cell-based, V79MZh
# T3 sequence (P19099 whole entry): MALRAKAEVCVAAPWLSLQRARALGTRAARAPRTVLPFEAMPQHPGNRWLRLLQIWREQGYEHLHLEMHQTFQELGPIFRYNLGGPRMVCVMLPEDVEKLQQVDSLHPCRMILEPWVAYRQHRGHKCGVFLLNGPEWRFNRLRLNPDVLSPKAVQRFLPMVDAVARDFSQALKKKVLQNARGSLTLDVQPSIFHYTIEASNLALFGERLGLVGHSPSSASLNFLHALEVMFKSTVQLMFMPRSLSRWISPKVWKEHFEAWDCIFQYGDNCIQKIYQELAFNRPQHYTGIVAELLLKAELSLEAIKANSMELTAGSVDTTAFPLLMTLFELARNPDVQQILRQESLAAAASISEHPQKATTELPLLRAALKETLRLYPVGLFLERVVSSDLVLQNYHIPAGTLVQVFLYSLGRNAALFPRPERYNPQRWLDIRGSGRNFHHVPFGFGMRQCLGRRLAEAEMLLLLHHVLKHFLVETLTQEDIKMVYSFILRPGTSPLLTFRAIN
# In short: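 Confluent V79 MZh hamster fibroblasts expressing human CYP11B2, in 6-well plates. Reaction started with [1,2-3H]-11-deoxycorticosterone (100 nM) plus inhibitor at several concentrations and run 30 min. Chloroform extraction of supernatant, then HPTLC of steroids. Mean of ≥3 experiments, relative SD <25%.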
# [4] = species: Homo sapiens; assay: Selectivity index, ratio of IC50 for human CYP11B2 to IC50 for human CYP11B1
# In short: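 Calculated as IC50(CYP11B2)/IC50(CYP11B1). Both IC50s come from V79 MZh hamster fibroblasts expressing the human enzyme, with 100 nM radiolabelled deoxycorticosterone: 6 h for 11B1 and 30 min for 11B2. Readout by HPTLC.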
# [5] = molecular target: T4, Steroid 17-alpha-hydroxylase/17,20 lyase (Homo sapiens, UniProt P05093); assay: Inhibition of human CYP17 expressed in Escherichia coli co-transfected with rat NADPH-P450 reductase using progesterone as substrate for 30 mins measured as formation of 17alpha-hydroxyprogesterone and 16alpha-hydroxyprogesterone in presence of NADPH
# T4 sequence (P05093 whole entry): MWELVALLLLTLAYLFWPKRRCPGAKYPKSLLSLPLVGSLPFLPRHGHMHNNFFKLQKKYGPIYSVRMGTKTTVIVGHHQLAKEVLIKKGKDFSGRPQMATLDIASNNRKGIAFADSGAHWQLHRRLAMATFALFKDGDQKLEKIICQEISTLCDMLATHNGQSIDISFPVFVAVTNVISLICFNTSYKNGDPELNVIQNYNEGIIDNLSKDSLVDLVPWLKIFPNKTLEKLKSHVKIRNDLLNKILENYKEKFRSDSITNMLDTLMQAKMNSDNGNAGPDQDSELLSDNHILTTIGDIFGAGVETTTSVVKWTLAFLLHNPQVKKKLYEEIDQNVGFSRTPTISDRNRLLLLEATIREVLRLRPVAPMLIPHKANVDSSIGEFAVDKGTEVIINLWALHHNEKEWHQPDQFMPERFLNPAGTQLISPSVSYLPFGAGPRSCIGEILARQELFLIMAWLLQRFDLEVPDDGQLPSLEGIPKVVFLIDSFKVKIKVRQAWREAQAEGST
# In short: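 Membrane pellet from E. coli co-expressing human CYP17 and rat NADPH-P450 reductase (lysozyme, sonication, 4 °C). Progesterone 25 μM with NADPH-generating system (NADP+, glucose 6-phosphate, G6P dehydrogenase) and inhibitor, preincubated 5 min at 37 °C. Membranes added, 30 min at 37 °C. Acid quench, ethyl acetate extraction. Readout: 17α- and 16α-hydroxyprogesterone formed. Mean of ≥3 runs.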
# [6] = Cytotoxicity against HEK293 cells assessed as cell viability upto 100 times IC50 concentration for 3 hrs by MTT assay; assay type: cell-based; settings: human, read-out: Activity
# In short: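 HEK293 cells in DMEM with 10% FCS, exposed to 0.1 and 1 μM compound for 3 h at 37 °C, 5% CO2, humidified. Then MTT (5 mg/mL stock in PBS) added for a further 3 h. Stopped and lysed with 10% SDS in 0.01 N HCl. Viability from MTT reduction, expressed as % of control.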
SMILES,IC50 [1] [nM],IC50 [2] [nM],IC50 [3] [nM],Ratio IC50 [4],IC50 [5] [nM],viability at 3 h [6] [%]
O=c1c(Cc2c[nH]cn2)coc2cc(F)ccc12,3100,9.7,94.9,9.8,> 10000,95
O=c1cc(Cc2cccnc2)oc2cc(F)ccc12,,> 10000,> 10000,,,
O=c1cc(Cc2ccncc2)oc2ccccc12,,222,1240,5.6,,
O=c1c(Cc2ccncc2)coc2cc(F)ccc12,5000,58.1,317,5.3,6600,95
O=c1c(Cc2cccnc2)coc2cc(F)ccc12,,> 10000,> 10000,,,
COc1ccc2c(=O)cc(Cn3ccnc3)oc2c1,,1600,2270,1.4,,
O=c1cc(Cn2ccnc2)oc2cc(F)ccc12,,327,620,1.9,,
COc1ccc2c(=O)cc(Cc3cccnc3)oc2c1,,> 10000,> 10000,,,
COc1ccc2c(=O)c(Cc3c[nH]cn3)coc2c1,7900,109,1070,9.8,> 10000,
O=c1c(Cc2c[nH]cn2)coc2ccccc12,,29.5,121,4.1,,95
O=c1cc(Cc2cccnc2)oc2ccccc12,,> 10000,> 10000,,,
O=c1cc(Cn2ccnc2)oc2ccccc12,,253,500,2,,
COc1ccc2c(=O)c(Cc3ccncc3)coc2c1,,612,3270,5,,
O=c1c(Cc2cccnc2)coc2ccccc12,,> 10000,> 10000,,,
O=c1c(Cc2ccncc2)coc2ccccc12,6100,88.2,954,10.8,4800,
COc1ccc2c(=O)c(Cc3cccnc3)coc2c1,,> 10000,> 10000,,,
O=c1c(Cn2ccnc2)coc2ccccc12,,180,522,2.9,,
COc1ccc2c(=O)cc(Cc3ccncc3)oc2c1,,3600,> 5000,,,
O=c1c(Cn2ccnc2)coc2cc(F)ccc12,,86.9,214,2.5,,
COc1ccc2c(=O)c(Cn3ccnc3)coc2c1,,372,768,2.1,,
O=c1cc(Cc2ccncc2)oc2cc(F)ccc12,> 10000,82.7,643,7.8,> 10000,
